Measured values from ChEMBL document CHEMBL5696442, “Discovery of type II inhibitors of TGFβ-activated kinase 1 (TAK1) and mitogen-activated protein kinase kinase kinase kinase 2 (MAP4K2)” (J Med Chem, 2015).

Key:
Format in all cases: cell-based
[1] = biological target: Tyrosine-protein kinase Fer (Homo sapiens, UniProt P16591); assay: Inhibition of FER ACT labeling site in human A-375 cells at 0.5 uM by KiNativ Profiling analysis relative to control
[2] = biological target: Cyclin-dependent kinase 11B (Homo sapiens) (UniProt P21127); assay: Inhibition of CDK11 Lys2 labeling site in human A-375 cells at 5 uM by KiNativ Profiling analysis relative to control
Outline: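 Live A375 melanoma cells were treated with compound at 5 or 0.5 μM. The cells were then lysed, and the lysates were labeled with a lysine-reactive ATP or ADP-biotin acyl probe (KiNativ). Inhibition is the compound's protection of each kinase labeling-site peptide from probe labeling, relative to untreated control.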

[3] = biological target: T1, Kinase suppressor of Ras 2 (Homo sapiens) (UniProt Q6VAB6); assay: Inhibition of KSR2 ACT labeling site in human A-375 cells at 5 uM by KiNativ Profiling analysis relative to control
T1 sequence (whole entry): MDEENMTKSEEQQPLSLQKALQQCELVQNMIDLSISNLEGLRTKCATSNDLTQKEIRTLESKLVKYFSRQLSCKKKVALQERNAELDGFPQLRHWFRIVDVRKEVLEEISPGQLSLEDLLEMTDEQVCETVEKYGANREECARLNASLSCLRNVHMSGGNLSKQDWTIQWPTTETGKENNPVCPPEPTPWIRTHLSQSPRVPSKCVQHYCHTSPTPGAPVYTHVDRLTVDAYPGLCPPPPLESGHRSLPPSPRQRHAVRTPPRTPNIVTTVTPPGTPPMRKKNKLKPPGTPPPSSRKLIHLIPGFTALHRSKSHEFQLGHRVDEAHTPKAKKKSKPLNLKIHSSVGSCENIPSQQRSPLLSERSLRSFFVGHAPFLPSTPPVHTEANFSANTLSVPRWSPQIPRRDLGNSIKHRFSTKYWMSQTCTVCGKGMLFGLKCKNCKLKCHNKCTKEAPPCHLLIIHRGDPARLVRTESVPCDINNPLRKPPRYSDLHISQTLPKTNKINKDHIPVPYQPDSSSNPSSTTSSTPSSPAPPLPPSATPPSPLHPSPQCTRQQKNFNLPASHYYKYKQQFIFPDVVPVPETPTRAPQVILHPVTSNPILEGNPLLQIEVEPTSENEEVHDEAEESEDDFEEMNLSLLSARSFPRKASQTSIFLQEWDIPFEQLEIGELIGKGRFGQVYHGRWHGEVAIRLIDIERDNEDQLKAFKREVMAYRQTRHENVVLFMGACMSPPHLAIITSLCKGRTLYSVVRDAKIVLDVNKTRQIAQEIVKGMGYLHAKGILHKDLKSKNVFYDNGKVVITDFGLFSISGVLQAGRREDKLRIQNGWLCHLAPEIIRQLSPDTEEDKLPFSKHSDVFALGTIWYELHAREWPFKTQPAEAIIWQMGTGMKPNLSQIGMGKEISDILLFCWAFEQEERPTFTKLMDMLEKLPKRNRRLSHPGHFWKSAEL

[4] = biological target: Cyclin-dependent kinase 18 (Homo sapiens) (UniProt Q07002); assay: Inhibition of PCTAIRE3 Lys1 labeling site harbouringSKLTENLVALKEIR in human A-375 cells at 0.5 uM by KiNativ Profiling analysis relative to control
Outline: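 Live A375 melanoma cells were treated with compound at 5 or 0.5 μM, then lysed. Lysates were labeled with a lysine-reactive ATP or ADP-biotin probe. Read-out was the compound's protection of kinase labeling sites from probe labeling (KiNativ).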

[5] = biological target: T2, EKC/KEOPS complex subunit TP53RK (Homo sapiens) (UniProt Q96S44); assay: Inhibition of PRPK ATP Loop labeling site in human A-375 cells at 0.5 uM by KiNativ Profiling analysis relative to control
T2 sequence (whole entry): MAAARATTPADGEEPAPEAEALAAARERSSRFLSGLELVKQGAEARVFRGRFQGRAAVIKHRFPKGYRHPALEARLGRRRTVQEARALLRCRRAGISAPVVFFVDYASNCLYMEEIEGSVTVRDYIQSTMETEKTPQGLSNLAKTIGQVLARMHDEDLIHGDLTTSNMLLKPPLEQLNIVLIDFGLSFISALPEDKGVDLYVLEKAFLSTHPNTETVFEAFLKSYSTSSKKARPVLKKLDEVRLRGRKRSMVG

[6] = biological target: T3, Mitogen-activated protein kinase kinase kinase 3 (Homo sapiens) (UniProt Q99759); assay: Inhibition of MAP3K3 Lys1 labeling site in human A-375 cells at 0.05 uM by KiNativ Profiling analysis relative to control
T3 sequence (whole entry): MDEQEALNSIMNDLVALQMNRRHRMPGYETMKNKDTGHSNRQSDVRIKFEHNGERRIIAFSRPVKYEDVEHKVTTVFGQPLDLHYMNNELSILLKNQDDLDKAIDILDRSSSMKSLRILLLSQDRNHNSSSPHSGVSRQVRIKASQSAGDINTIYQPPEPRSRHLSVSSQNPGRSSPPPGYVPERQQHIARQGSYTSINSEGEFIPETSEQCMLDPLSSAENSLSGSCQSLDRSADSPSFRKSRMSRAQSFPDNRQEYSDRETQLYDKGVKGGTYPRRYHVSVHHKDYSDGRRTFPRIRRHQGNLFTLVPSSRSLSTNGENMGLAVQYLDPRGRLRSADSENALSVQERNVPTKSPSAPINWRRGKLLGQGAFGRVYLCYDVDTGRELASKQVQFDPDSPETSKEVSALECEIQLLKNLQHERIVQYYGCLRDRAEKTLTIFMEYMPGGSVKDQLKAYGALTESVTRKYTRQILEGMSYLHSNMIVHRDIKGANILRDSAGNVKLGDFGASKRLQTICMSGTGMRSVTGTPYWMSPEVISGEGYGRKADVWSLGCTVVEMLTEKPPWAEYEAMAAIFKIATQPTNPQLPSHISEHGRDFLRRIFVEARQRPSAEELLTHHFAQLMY

[7] = biological target: Mitogen-activated protein kinase 14 (Homo sapiens, UniProt Q16539); assay: Inhibition of p38 alpha Lys2 labeling site in human A-375 cells at 0.05 uM by KiNativ Profiling analysis relative to control
Chain of Mitogen-activated protein kinase 14 (Q16539 whole entry): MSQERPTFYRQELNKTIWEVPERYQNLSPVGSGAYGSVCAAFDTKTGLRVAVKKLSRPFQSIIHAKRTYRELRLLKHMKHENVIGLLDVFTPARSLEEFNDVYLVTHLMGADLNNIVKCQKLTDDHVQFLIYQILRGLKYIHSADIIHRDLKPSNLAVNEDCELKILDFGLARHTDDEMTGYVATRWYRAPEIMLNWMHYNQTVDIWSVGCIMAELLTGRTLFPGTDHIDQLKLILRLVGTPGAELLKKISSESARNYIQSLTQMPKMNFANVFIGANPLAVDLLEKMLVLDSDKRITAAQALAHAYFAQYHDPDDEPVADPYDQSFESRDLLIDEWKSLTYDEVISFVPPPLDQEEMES

Chain of Cyclin-dependent kinase 18 (Homo sapiens) (Q07002 whole entry): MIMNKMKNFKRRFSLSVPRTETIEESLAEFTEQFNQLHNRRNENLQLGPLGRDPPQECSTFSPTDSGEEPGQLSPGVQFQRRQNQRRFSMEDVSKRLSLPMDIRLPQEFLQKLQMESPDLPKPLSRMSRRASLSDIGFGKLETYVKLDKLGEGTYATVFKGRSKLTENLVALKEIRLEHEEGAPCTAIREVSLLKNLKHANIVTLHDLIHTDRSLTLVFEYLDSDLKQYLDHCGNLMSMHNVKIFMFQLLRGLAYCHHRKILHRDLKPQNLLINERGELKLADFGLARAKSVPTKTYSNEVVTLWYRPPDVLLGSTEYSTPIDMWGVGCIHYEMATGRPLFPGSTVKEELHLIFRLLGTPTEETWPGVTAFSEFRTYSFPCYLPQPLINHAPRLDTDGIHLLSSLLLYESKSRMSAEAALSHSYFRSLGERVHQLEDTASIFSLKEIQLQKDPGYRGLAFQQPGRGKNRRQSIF
Chain of Cyclin-dependent kinase 11B (Homo sapiens) (P21127 whole entry): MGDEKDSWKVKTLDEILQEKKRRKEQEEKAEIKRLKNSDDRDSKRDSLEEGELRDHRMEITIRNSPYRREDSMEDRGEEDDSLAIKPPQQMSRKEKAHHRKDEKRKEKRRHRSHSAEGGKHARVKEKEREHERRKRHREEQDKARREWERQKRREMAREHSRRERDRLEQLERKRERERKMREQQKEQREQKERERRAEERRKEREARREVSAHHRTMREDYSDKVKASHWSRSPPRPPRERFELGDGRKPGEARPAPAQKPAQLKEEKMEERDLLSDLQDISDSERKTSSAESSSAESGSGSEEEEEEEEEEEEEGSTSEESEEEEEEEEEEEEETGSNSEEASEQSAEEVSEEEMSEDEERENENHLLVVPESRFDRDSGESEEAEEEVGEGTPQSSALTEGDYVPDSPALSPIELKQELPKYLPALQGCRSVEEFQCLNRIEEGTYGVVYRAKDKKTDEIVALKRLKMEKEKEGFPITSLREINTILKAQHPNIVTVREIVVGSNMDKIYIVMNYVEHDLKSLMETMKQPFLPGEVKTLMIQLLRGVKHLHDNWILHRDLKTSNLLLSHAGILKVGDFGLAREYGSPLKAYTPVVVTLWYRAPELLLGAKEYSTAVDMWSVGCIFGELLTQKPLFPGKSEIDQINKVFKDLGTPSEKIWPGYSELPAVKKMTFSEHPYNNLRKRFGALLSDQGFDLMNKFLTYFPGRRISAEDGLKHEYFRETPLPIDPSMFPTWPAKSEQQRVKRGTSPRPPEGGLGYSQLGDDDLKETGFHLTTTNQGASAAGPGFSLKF
Chain of Tyrosine-protein kinase Fer (P16591 whole entry, looked up): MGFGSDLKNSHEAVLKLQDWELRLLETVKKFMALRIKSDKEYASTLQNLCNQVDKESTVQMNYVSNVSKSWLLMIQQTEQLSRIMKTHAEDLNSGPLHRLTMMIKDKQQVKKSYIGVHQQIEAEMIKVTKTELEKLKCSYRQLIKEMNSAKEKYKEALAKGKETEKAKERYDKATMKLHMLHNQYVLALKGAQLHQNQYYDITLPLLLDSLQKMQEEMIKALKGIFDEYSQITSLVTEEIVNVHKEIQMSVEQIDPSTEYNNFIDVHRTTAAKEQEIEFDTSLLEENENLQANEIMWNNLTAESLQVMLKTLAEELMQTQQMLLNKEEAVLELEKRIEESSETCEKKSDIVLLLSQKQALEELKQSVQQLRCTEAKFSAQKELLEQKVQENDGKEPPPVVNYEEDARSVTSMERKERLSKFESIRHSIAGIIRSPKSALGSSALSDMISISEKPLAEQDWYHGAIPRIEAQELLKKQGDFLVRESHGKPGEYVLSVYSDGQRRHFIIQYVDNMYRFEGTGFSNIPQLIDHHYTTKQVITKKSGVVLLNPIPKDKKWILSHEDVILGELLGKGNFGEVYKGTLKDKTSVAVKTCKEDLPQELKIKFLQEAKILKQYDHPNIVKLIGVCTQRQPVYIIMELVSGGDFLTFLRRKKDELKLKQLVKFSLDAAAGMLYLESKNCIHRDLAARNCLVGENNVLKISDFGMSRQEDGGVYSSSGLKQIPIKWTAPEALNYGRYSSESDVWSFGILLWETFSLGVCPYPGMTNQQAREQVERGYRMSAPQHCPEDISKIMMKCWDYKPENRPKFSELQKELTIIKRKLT

SMILES	inhibition [1]	inhibition [2]	inhibition [3]	inhibition [4]	inhibition [5]	inhibition [6]	inhibition [7]
CCN1CCN(Cc2ccc(NC(=O)c3ccc(C)c(/C=C/c4cnc5[nH]ccc5c4OC)c3)cc2C(F)(F)F)CC1	-10%	16.9%	12.2%	11.3%	9.6%	31%	59.4%
CCN1CCN(Cc2ccc(NC(=O)c3ccc(C)c(Oc4ccnc5[nH]ccc45)c3)cc2C(F)(F)F)CC1	88%	18%	32.1%	31.7%	9.2%	16.7%	4.2%
